Measured values of several laboratories.
Each line is one published result; the experiments were not run side by side.
Target: Mitogen-activated protein kinase kinase kinase 20 (MAP3K20, Homo sapiens, UniProt Q9NYL2)

Structure (SMILES) | effect on | method | tested at | remaining binding
C[C@H]1CCN(c2nccc(-c3cnn4ncccc34)n2)C1 | binding | – | 1 µM | 97%
c1cncc(-c2cccc(Nc3nccc(NC4CCCCC4)n3)c2)c1 | binding | competition with immobilised ligand | 10 µM | 93%
COc1ccnn2ncc(-c3ccnc(N(C)C)n3)c12 | binding | – | 1 µM | 100%
Cc1cnc(Nc2ccc(C(=O)N3CCC(N4CCCC4)CC3)cc2)nc1-c1cc2ccccc2s1 | binding | competition with immobilised ligand | 1 µM | 43%
c1cnn2ncc(-c3ccnc(N4CCC45COC5)n3)c2c1 | binding | – | 1 µM | 100%
CO[C@@H](C)c1c(Nc2ccc([C@@H](N(C)C(=O)C3CCS(=O)(=O)CC3)C(F)(F)F)cc2)cnc2cc(Cl)nn12 | cell-free assay | competition with immobilised ligand | 1 µM | 100%
F[C@@H]1CCN(c2nccc(-c3cnn4ncccc34)n2)C1 | binding | – | 1 µM | 76%
CNC(=O)[C@@H]1CC[C@@H](n2c(-c3ccc4cnccc4c3)nc3ccc(C(=O)NCc4cccc(C(N)=O)c4)cc32)C1 | binding | competition with immobilised ligand | 1 µM | 100%
O=C(NCC1CCOCC1)c1n[nH]cc1NC(=O)c1c(F)cccc1F | binding | competition with immobilised ligand | 1 µM | 100%
C[C@@H](c1ccc(-n2cnc3c(N)ncnc32)cc1)N1CCc2nn(C)c(Cc3ccccc3)c2C1=O | binding | competition with immobilised ligand | 0.1 µM | 58%
O=C(NCCCN1CCOCC1)c1ccc(Nc2nccc(-c3cc4ccccc4s3)n2)cc1 | binding | competition with immobilised ligand | 1 µM | 62%
COc1ncc2cc3ccccc3nc2c1C#N | cell-free assay | competition with immobilised ligand | 5 µM | 80%
O=C(O)[C@@H]1[C@@H](Cn2nnc3ccccc3c2=O)CC[C@H]1C(=O)c1ccc(OCCC2CCOCC2)cc1 | cell-free assay | competition with immobilised ligand | 1 µM | 91%
N[C@@H]1CCN(c2nccc(-c3cnn4ncccc34)n2)C1 | binding | – | 1 µM | 100%
Cc1cc(C)c(-n2ccn3nc(-c4cccnc4)cc23)cc1NC(=O)c1cc(C#N)cc(S(F)(F)(F)(F)F)c1 | cell-free assay | competition with immobilised ligand | 0.1 µM | 97.5%
CN(CCCC(F)(F)F)c1nccc(-c2cnn3ncccc23)n1 | binding | – | 1 µM | 88%
Cc1c(NC(=O)c2cc(C(N)=O)nc3cc(F)ccc23)c(C(F)(F)F)nn1Cc1ccc(C(C)(C)C)cc1 | cell-free assay | competition with immobilised ligand | 1 µM | 100%
COc1cnc(Nc2cccc(S(N)(=O)=O)c2)nc1N1CCN(c2ccccc2)C(=O)C1 | binding | competition with immobilised ligand | 1 µM | 100%
O=c1nc(-c2ccccn2)sc2ccccc12 | binding | competition with immobilised ligand | 1 µM | 87%
CN(C)c1nccc(-c2cnc3ncccn23)n1 | binding | – | 1 µM | 89%
CCOC(=O)c1cc2cc(-c3cc(C(=O)NCc4ccc(C(=O)O)cc4)nn3C)ccc2[nH]1 | cell-free assay | competition with immobilised ligand | 0.1 µM | 87%
O=C(c1ccc(Nc2ncc(Cl)c(-c3cc4ccccc4s3)n2)cc1)N1CCC(N2CCCC2)CC1 | binding | competition with immobilised ligand | 1 µM | 48%
